According to ChEMBL document CHEMBL4673214, “Synthesis and antibacterial bioactivities of cationic deacetyl linezolid amphiphiles” (Eur J Med Chem, 2018):
The source made the active and inactive calls. The rule behind the calls is not given here.

How the values were obtained:
[1] = tested on: Staphylococcus aureus; assay: Antibiofilm activity against 24 hrs preformed biofilm of Staphylococcus aureus ATCC 29213 assessed as biofilm viability at 16 ug/ml incubated for 24 hrs by crystal violet staining analysis (reference value: 18.9 1og10CFU); format: functional; details: dose 16 µg/ml
[2] = tested on: Staphylococcus aureus; assay: Antibacterial activity against Staphylococcus aureus ATCC 29213 assessed as reduction in bacterial measured after 20 passages by CLSI-based broth microdilution method; format: functional
In short: (§1)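 Serial passaging: after each 24 h MIC assay, cells grown at 1/2 MIC were transferred and the MIC assayed again, for 20 passages. Done with S. aureus, E. coli and MRSA. MIC plotted against days of passage. Experiment repeated twice.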

[3] = tested on: Escherichia coli; assay: Resistance ratio of compound MIC for Escherichia coli ATCC 25922 after 20 passages to compound MIC for Escherichia coli ATCC 25922 after 16 to 20 hrs by CLSI-based broth microdilution method; format: functional; in short: as §1
[4] = tested on: Staphylococcus aureus; assay: Antibacterial activity against methicillin-resistant Staphylococcus aureus assessed as reduction in bacterial growth following incubation in 50% MHB medium and 50% plasma and meaured after incubation with compound for 20 to 24 hrs by agar plate method; format: functional; details: time 20-24 hrs
In short: (§2)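 Sheep plasma obtained by centrifuging defibrinated blood at 3500 rpm for 10 min; serum isolated in serum tubes. MRSA at 10^5 CFU/mL in 50% MHB plus 50% serum, plasma or blood, or in MHB alone. Compound dilutions (512 to 4 µg/mL, pre-mixing) added 50 µL to 150 µL bacteria, 37 °C for 20-24 h. Then 20 µL plated on MHA, 37 °C 20-24 h; MBC taken as no colonies. Two repeats.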

[5] = tested on: Staphylococcus aureus; assay: Antibiofilm activity against 24 hrs preformed biofilm of Staphylococcus aureus ATCC 29213 assessed as biofilm viability at 128 ug/ml incubated for 24 hrs by crystal violet staining analysis (reference value: 18.9 1og10CFU); format: functional; details: dose 128 µg/ml
[6] = tested on: Staphylococcus aureus; assay: Antibiofilm activity against 24 hrs preformed biofilm of Staphylococcus aureus ATCC 29213 assessed as eradication of preformed biofilm incubated for 24 hrs by crystal violet staining assay; format: functional
[7] = Selectivity index, ratio of HC50 for Sheep erythrocytes to MIC for Escherichia coli ATCC 25922; format: toxicity
[8] = tested on: Staphylococcus aureus; assay: Antibacterial activity against Staphylococcus aureus ATCC 29213 assessed as reduction in bacterial growth compound preincubated with 50% sheep plasma for 6 hrs followed by incubation for 20 to 24 hrs by agar plate method; format: functional; details: time 20-24 hrs
In short: (§3)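 Sheep plasma came from centrifuged defibrinated blood. Compound at 512 µg/mL in 50% water/50% plasma was preincubated at 37 °C for 0, 3 or 6 h, then serially diluted (256 to 4 µg/mL). Dilutions were mixed 1:3 with S. aureus suspension (10^5 CFU/mL) and incubated 20-24 h at 37 °C. MBC was taken as no colonies after 20 µL was plated on agar.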

[9] = tested on: HeLa; assay: Cytotoxicity against human HeLa cells assessed as cell morphology at 1 to 4 ug/mL incubated for 24 hrs by optical microscopy; format: cell-based; details: dose 1-4 µg/ml
In short: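 HeLa cells were kept in DMEM with 10% FBS at 37 °C and 5% CO2. Cells were seeded in 12-well plates, allowed to adhere overnight and exposed to 1, 2 or 4 µg/mL for 24 h. Untreated wells were the negative control and 0.1% Triton X-100 the positive control. After a PBS wash, morphology was imaged by inverted microscopy with a 10× objective. Three repeats.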

[10] = tested on: Staphylococcus aureus; assay: Antibiofilm activity against 24 hrs preformed biofilm of Staphylococcus aureus ATCC 29213 assessed as biofilm viability at 8 ug/ml incubated for 24 hrs by crystal violet staining analysis (reference value: 18.9 1og10CFU); format: functional; details: dose 8 µg/ml
[11] = tested on: Escherichia coli; assay: Antibiofilm activity against 72 hrs preformed biofilm of Escherichia coli ATCC 25922 assessed as biofilm viability at 128 ug/ml incubated for 24 hrs by […] (reference value: 16.1 log10CFU); format: functional; details: dose 128 µg/ml
In short: (§4)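 E. coli from mid-log phase was diluted to ~10^5 CFU/mL in M9 medium with 0.02% casamino acids and 0.5% glycerol and formed biofilm without shaking for 72 h. Wells were PBS-washed, then treated with 2-128 µg/mL for 24 h at 37 °C; medium-only wells served as control. Cells were released with trypsin-EDTA and plated as tenfold dilutions. Viability was given as log10 CFU/well.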

[12] = tested on: Staphylococcus aureus; assay: Antibacterial activity against Staphylococcus aureus ATCC 29213 assessed as reduction in bacterial growth compound preincubated with 50% sheep plasma for 3 hrs followed by incubation for 20 to 24 hrs by agar plate method; format: functional; details: time 20-24 hrs; in short: as §3
[13] = Solubility of the compound in water at room temperature; format: physicochemical; details: buffer
[14] = tested on: Staphylococcus aureus; assay: Bactericidal activity against early exponential phase of Staphylococcus aureus ATCC 29213 at 6X MIC measured after 6 hrs by time-kill kinetic assay; format: functional, organism-based
In short: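 An overnight culture was diluted 1:10,000 in MHB and shaken at 225 rpm and 37 °C for 2 h (early exponential phase), then exposed to compound. Samples taken at intervals were centrifuged, resuspended in PBS, plated as tenfold dilutions on MHA and incubated overnight at 37 °C. CFU/mL were counted. Biological replicates were run.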

[15] = tested on: Staphylococcus aureus; assay: Resistance ratio of compound MIC for methicillin-resistant Staphylococcus aureus after 20 passages to compound MIC for methicillin-resistant Staphylococcus aureus after 16 to 20 hrs by CLSI-based broth microdilution method; format: functional; in short: as §1
[16] = tested on: Escherichia coli; assay: Antibiofilm activity against 72 hrs preformed biofilm of Escherichia coli ATCC 25922 assessed as biofilm viability at 16 ug/ml incubated for 24 hrs by […] (reference value: 16.1 log10CFU); format: functional; details: dose 16 µg/ml; in short: as §4
[17] = tested on: Staphylococcus aureus; assay: Antibacterial activity against methicillin-resistant Staphylococcus aureus assessed as reduction in bacterial growth following incubation in 50% MHB medium and 50% blood and meaured after incubation with compound for 20 to 24 hrs by agar plate method; format: functional; details: time 20-24 hrs; in short: as §2
[18] = tested on: Staphylococcus aureus; assay: Antibiofilm activity against 24 hrs preformed biofilm of Staphylococcus aureus ATCC 29213 assessed as biofilm viability at 64 ug/ml incubated for 24 hrs by crystal violet staining analysis (reference value: 18.9 1og10CFU); format: functional; details: dose 64 µg/ml
[19] = tested on: Escherichia coli; assay: Antibiofilm activity against 72 hrs preformed biofilm of Escherichia coli ATCC 25922 assessed as biofilm viability at 4 ug/ml incubated for 24 hrs by […] (reference value: 16.1 log10CFU); format: functional; details: dose 4 µg/ml; in short: as §4
[20] = Hemolytic activity in sheep RBC incubated for 1 hr; format: ADME, cell-based, Ovis aries, Erythrocyte; details: sheep red blood cells (erythrocytes)
In short: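 Sheep RBCs were resuspended at 5% in PBS and mixed 3:1 with serial dilutions (2560 to 5 µg/mL, pre-mixing levels), then incubated 1 h at 37 °C. After centrifugation, supernatant A540 was read. Hemolysis % was calculated as (A−A0)/(Atotal−A0)×100, with untreated RBCs as 0% and 0.1% Triton X-100 as total lysis.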

[21] = tested on: Escherichia coli; assay: Antibiofilm activity against 72 hrs preformed biofilm of Escherichia coli ATCC 25922 assessed as biofilm viability at 8 ug/ml incubated for 24 hrs by […] (reference value: 16.1 log10CFU); format: functional; details: dose 8 µg/ml; in short: as §4
[22] = tested on: Staphylococcus aureus; assay: Antibacterial activity against Staphylococcus aureus ATCC 29213 assessed as reduction in bacterial growth compound preincubated with 50% sheep plasma for 0 hrs followed by incubation for 20 to 24 hrs by agar plate method; format: functional; details: time 20-24 hrs; in short: as §3

CCCCCCCCCCCN(C[C@H]1CN(c2ccc(N3CCOCC3)c(F)c2)C(=O)O1)C(=O)[C@@H](N)CCCCN.Cl.Cl
Activity [1]: 8.7 log10CFU | MIC [2]: 2 µg/mL | Ratio [3]: 2 | MBC [4]: 128 µg/mL | Activity [5]: 4.7 log10CFU | MBEC [6]: 64 µg/mL | MBEC80 [6]: 50.2 µg/mL | MBEC90 [6]: 59.8 µg/mL | selectivity ratio [7]: 12.5 | MBC [8]: 64 µg/mL | Activity [9]: Non-Toxic | Activity [10]: 9.9 log10CFU | Activity [11]: 5.3 log10CFU | MBC [12]: 64 µg/mL | solubility [13]: Soluble | Activity [14]: Active | Ratio [15]: 2 | Activity [16]: 7.1 log10CFU | MBC [17]: > 128 µg/mL | Activity [18]: 5.9 log10CFU | Activity [19]: 8.5 log10CFU | HC50 at 1 h [20]: 100 µg/mL | Activity [21]: 8 log10CFU | MBC [22]: 64 µg/mL
